Source: PubChem BioAssay
Rows were chosen to be rich in hits. Some 1.5% of all compounds tested hit in one or more screens of this group.
CCR6 antagonist: CCR6 receptor antagonists, primary screen, cell-based, CHO-K1, luminescence, beta-arrestin, uHTS; inhibition, % at 20 µM; AID 493098, 2011; C-C chemokine receptor type 6 (Homo sapiens), P51684; actives 0.49% (n = 340,000); CHO-K1 CCR6 PathHunter beta-arrestin, CCL20-stimulated;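 active means compounds whose inhibition of the agonist-driven luminescence signal at 20 µM reaches about 50%, limit read from the data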;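 further: cells stimulated with CCL20 at 14 nM final; plate controls were DMSO with CCL20 for no effect and DMSO without agonist for full effect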
Target sequence (P51684 whole entry, looked up): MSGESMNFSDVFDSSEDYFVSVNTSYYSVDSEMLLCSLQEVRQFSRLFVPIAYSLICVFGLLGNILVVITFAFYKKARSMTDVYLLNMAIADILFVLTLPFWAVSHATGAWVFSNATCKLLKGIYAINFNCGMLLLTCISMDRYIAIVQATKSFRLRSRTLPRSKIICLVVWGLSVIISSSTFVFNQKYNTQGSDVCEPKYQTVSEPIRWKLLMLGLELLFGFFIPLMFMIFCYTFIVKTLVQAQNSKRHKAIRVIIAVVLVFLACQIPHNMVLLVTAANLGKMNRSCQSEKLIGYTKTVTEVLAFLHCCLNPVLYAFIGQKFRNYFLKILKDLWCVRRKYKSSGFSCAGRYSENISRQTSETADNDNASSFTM
APJ agonist: agonists of human apelin receptor APJ, primary screen, CHO-K1 cells, PathHunter beta-arrestin, luminescence; P35414; 0% DMSO wells, 100% apelin; activation, % at 20 µM; actives 0.11% (n = 330,000);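 active means activation more than six SD over the plate average, tested at 20 µM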;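 further: 0% = DMSO alone and 100% = apelin-13 at 10 nM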
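system = engineered CHO-K1 APJ arrestin reporter cells | input = 1000 cells per well | timing = overnight seeding, 90 min compound at 25 °C, 1 h detection | measured by = enzyme-fragment complementation luminescence | read-out = beta-arrestin recruitment to APJ as agonist activity, luminescent signal | control set = negative DMSO alone, positive Apelin-13 at 10 nM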
CXCR6 inh: CXCR6 receptor inhibitors, primary screen, cell-based, beta-arrestin, luminescence, CHO-K1 PathHunter, 1536-well. actives 0.36% (n = 360,000). inhibition, % at 20 µM. AID 602244, 2012; in the data active means inhibition above about 34%, passing the limit was not always enough;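 further: antagonist mode with CXCL16 agonist at 10 nM final; 0% = 10 nM CXCL16 with DMSO and 100% = unstimulated wells without agonist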
HTR2A ag: mouse Htr2a agonists via beta-arrestin recruitment, primary screen, cell-based, luminescence; 5-hydroxytryptamine receptor 2A (Mus musculus), P35363; CHO-K1 mHTR2A beta-arrestin complementation; percent of 30 µM serotonin response; activation, % at 7.6 µM; actives 0.66% (n = 360,000); AID 624169, 2012;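 active means activation above a run cutoff, the mean activation of all tested compounds plus 3 SD, cut at about 14% in these data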;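 further: 0% = plate median of compound wells and 100% = 30 µM serotonin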
NTR1 ag: agonists of human NTR1, primary screen, imaging, U2OS cells, beta-arrestin-GFP, high content; NTR1-U2OS beta-arrestin-GFP spot imaging, agonist mode; actives 0.17% (n = 330,000); Neurotensin receptor type 1 (Homo sapiens), P30989; activation, % at 20 µM; AID 493036, 2011;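 active means activation at or above 40% of the spot to cytoplasm intensity ratio, with at least 20 cells analyzed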;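 further: 0% = DMSO without peptide and 100% = 100 nM NTR1 peptide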
APJ antagonist: antagonists of human apelin receptor APJ, primary screen, CHO-K1 cells, beta-arrestin complementation, luminescence; P35414; actives 0.32% (n = 330,000); inhibition, % at 20 µM; AID 2521, 2010;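 active means inhibition above about 40% at 20 µM, limit read from the data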;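 further: cells challenged with 10 nM apelin-13 agonist together with compound; plate controls were apelin-13 plus DMSO wells for no effect and DMSO wells lacking apelin-13 for full effect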
APJ antag conf: APJ antagonists blocking beta-arrestin recruitment, confirmation, cell-based, luminescence, single concentration, uHTS hits. actives 66% (n = 950). shares compounds with APJ antagonist. antagonist mode. inhibition, % at 20 µM. AID 2766, 2010; in the data active means inhibition above about 50%
Active calls of the source: *; nt = no result given.

SMILES	CCR6 antagonist	APJ agonist	CXCR6 inh	HTR2A ag	NTR1 ag	APJ antagonist	APJ antag conf
Cc1ccc(NC(=O)C2CCCN(S(=O)(=O)c3ccc4c(c3)oc(=O)n4C)C2)nc1 (centres undefined)	8.0	0.6	11.7	-4.8	-2.2	-63.5	nt
O=C1c2ccccc2-c2nnc(-c3ccccc3)cc21	55.5*	-13.0	28.9	-5.9	0.4	53.4*	142.6*
COCc1c(C(=O)Nc2cccc(S(=O)(=O)N3CCCCC3)c2)oc2ccccc12	11.7	-1.3	4.9	-0.7	1.9	1.1	nt
CC(=O)c1ccc(-c2cnc3c(NC=O)cc(-c4ccc(C(=O)N5CCOCC5)cc4)cn23)cc1	nt	nt	1.9	-0.9	nt	nt	nt
CCOC(=O)c1c(C2COc3ccccc3O2)csc1NC(=O)c1ccco1 (centres undefined)	10.1	-9.0	8.2	-2.1	14.4	42.7*	77.1*
O=C(CSc1ncnc2c1cnn2-c1ccccc1)Nc1ccccc1	11.0	1.5	0.1	-2.9	2.2	53.7*	26.7
CCCSc1nc2ccsc2c(=O)n1CC	7.9	-3.8	1.0	0.6	0.5	-2.5	nt
COc1ccc(Cl)cc1C(=O)NNC(=O)C1CCCO1 (centres undefined)	2.6	-3.2	-0.4	-3.9	-0.3	-36.4	nt
O=C(Nc1ccccc1)N1CCc2ccccc21	-23.7	-0.6	1.4	0.3	-2.0	4.1	nt
CCCC[C@@H]1C=C(C(=O)O)[C@H](c2ccc(Cl)cc2)N1S(=O)(=O)c1ccc(C)cc1	-6.1	-3.1	-0.9	-1.8	6.0	7.8	nt
CC(C)CC(=O)NC(Nc1ccc([N+](=O)[O-])cc1)C(Cl)(Cl)Cl (centres undefined)	18.6	-0.3	-2.3	-0.3	4.0	-4.0	nt
OC1CN=C2CCCc3c2n(c2ccc(Cl)cc32)C1 (centres undefined)	67.9*	-11.4	52.1*	-9.3	2.0	61.3*	100.6*
Cc1ccc(C)c(N2CCN(C(=O)Cc3ccc(NC4=NC5CS(=O)(=O)CC5S4)cc3)CC2)c1 (centres undefined)	11.8	-2.7	2.6	0.0	13.5	9.7	nt
COc1ccc(S(=O)(=O)N2CCC(=O)N2)cc1	20.3	-14.7	12.9	1.7	2.6	46.2*	49.8
CCOC(=O)C1=C[C@@H](C(C)(C)C)N(S(=O)(=O)c2ccc(C)cc2)[C@H]1c1ccc(C#N)cc1	nt	nt	5.9	2.1	nt	nt	nt
N#Cc1cnc(Nc2nc3ccccc3o2)nc1-c1ccccc1	54.7*	-12.1	16.5	-3.1	0.3	52.4*	-1.8
COc1ccc(S(=O)(=O)NC(C)C(=O)Nc2ccc3c(c2)OCCO3)cc1OC (centres undefined)	4.7	-3.6	-12.3	0.9	0.3	46.5*	25.3
COCCCNC(=S)N/N=C/c1ccc(OC)c(Br)c1	8.1	-1.8	-1.1	-4.0	2.7	-5.0	nt
O=C(NCc1cccs1)C1CCCN1C(=O)Nc1ccc(F)cc1 (centres undefined)	2.7	-2.4	10.4	-0.9	-0.1	7.5	nt
COc1ccc(-c2cc3c(nn2)-c2ccccc2C3=O)cc1	16.8	-10.0	18.8	0.3	-0.1	40.1*	142.9*
O=C(NCc1cccs1)c1csc([C@@H]2O[C@H](CO)[C@H](O)[C@H](O)[C@H]2O)n1	nt	nt	0.7	9.1	nt	nt	nt
C/C(=N\NC(=O)c1cc2ccccc2cc1O)c1ccccn1	19.9	-19.6	17.9	0.8	5.8	44.1*	29.7
Cc1ccc(C(=O)COC(=O)CCC(=O)Nc2ccccc2Cl)cc1[N+](=O)[O-]	32.6	-7.6	17.2	-0.9	1.8	44.5*	75.0*
CC(=O)Nc1ccc(NC(=O)CCC(=O)OCC(=O)c2ccc(F)cc2)cc1	-13.6	5.6	4.0	1.2	1.0	12.1	nt
Cc1cc(C)n(CCNC(=O)C2CCC(=O)N(CCc3cccc(F)c3)C2)n1 (centres undefined)	-2.5	-4.3	-7.5	7.3	0.2	-3.3	nt
O=C1ON=C(c2ccccc2)/C1=C/c1ccc(O)c(O)c1	45.5	-7.6	27.7	6.9	27.7	41.7*	68.1*
